Experiments:
HeLa [1] = assay: Antiproliferative activity against human HeLa cells after 96 hrs by MTT assay; assay type: functional, cell-based
Method in brief: (§1)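 Cells grown in RPMI 1640 with 10% FBS and penicillin/streptomycin at […] °C, 5% CO2. Trypsinised cells seeded at 1.0–2.0 × 10³ per well overnight, then exposed to a concentration range in medium for 96 h. MTT (1 mg/mL) added for 4 h, formazan dissolved in DMSO, read at 490 nm. IC50 is the concentration that cuts cell number to 50%; at least three repeats.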

HeLa [2] = assay: Antiproliferative activity against human HeLa cells at 10 uM after 96 hrs by MTT assay; assay type: functional
Method in brief: (§2)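 Same MTT set-up (RPMI 1640/10% FBS, 1.0–2.0 × 10³ cells per well, 96 h exposure, 4 h MTT, formazan in DMSO read at 490 nm). Value is the percent inhibition at a single 10 µM concentration. Experiments repeated at least three times.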

BGC-823 [3] = assay: Antiproliferative activity against human BGC823 cells after 96 hrs by MTT assay; assay type: functional, cell-based; conditions: BGC-823, 96 h; method in brief: as §1
BGC-823 [4] = assay: Antiproliferative activity against human BGC823 cells at 10 uM after 96 hrs by MTT assay; assay type: functional; conditions: BGC-823, 96 h; method in brief: as §2
SK-OV-3 [5] = assay: Antiproliferative activity against human SKOV3 cells after 96 hrs by MTT assay; assay type: functional, cell-based; conditions: SK-OV-3, 96 h; method in brief: as §1
SK-OV-3 [6] = assay: Antiproliferative activity against human SKOV3 cells at 10 uM after 96 hrs by MTT assay; assay type: functional; conditions: SK-OV-3, 96 h; method in brief: as §2
HeLa [7] = assay: Cell cycle arrest in human HeLa cells by accumulation at G1 phase at 5.0 uM after 24 hrs using PI staining by flow cytometry; assay type: functional
Method in brief: (§3)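 HeLa cells exposed for 24 h to 2.5, 5.0 or 10.0 µM; vehicle control 0.1% DMSO. Cellular DNA stained with propidium iodide, and cell-cycle phase fractions measured by flow cytometry. Experiments done three times.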

HeLa [8] = assay: Cell cycle arrest in human HeLa cells by accumulation at G1 phase at 2.5 uM after 24 hrs using PI staining by flow cytometry; assay type: functional; method in brief: as §3
HeLa [9] = assay: Cell cycle arrest in human HeLa cells by accumulation at G2/M phase at 2.5 uM after 24 hrs using PI staining by flow cytometry; assay type: functional; method in brief: as §3
HeLa [10] = assay: Cell cycle arrest in human HeLa cells by accumulation at G2/M phase at 5.0 uM after 24 hrs using PI staining by flow cytometry; assay type: functional; method in brief: as §3
HeLa [11] = assay: Cell cycle arrest in human HeLa cells by accumulation at S phase at 5.0 uM after 24 hrs using PI staining by flow cytometry; assay type: functional; method in brief: as §3
HeLa [12] = assay: Cell cycle arrest in human HeLa cells by accumulation at S phase at 2.5 uM after 24 hrs using PI staining by flow cytometry; assay type: functional; method in brief: as §3
HeLa [13] = assay: Induction of apoptosis in human HeLa cells assessed as sub-diploid DNA content after 24 hrs by flow cytometry; assay type: functional, cell-based
Method in brief: (§4)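 HeLa cells given 2.5, 5.0 or 10.0 µM and stained with propidium iodide. Apoptotic cells counted by flow cytometry as nuclei with sub-diploid DNA content, the region below the G1 peak; untreated cells served as control. Run three times.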

HeLa [14] = assay: Induction of apoptosis in human HeLa cells assessed as apoptotic cells at 10 uM by flow cytometry; assay type: functional; method in brief: as §4
HeLa [15] = assay: Cell cycle arrest in human HeLa cells by accumulation at S phase at 10.0 uM after 24 hrs using PI staining by flow cytometry; assay type: functional; method in brief: as §3
HeLa [16] = assay: Induction of apoptosis in human HeLa cells assessed as DNA fragmentation after 24 hrs by agarose gel electrophoresis; assay type: functional, cell-based
Method in brief: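 HeLa cells treated for 24 h, washed twice in PBS and lysed in 100 mM NaCl, 10 mM Tris–HCl pH 8.0, 25 mM EDTA, 0.1 mg/ml proteinase K at 50 °C for 12 h. DNA taken through phenol/chloroform/isoamyl alcohol and chloroform/isoamyl alcohol extraction, centrifuged at 12,000g for 30 min, then run on an agarose gel to look for laddering.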

HeLa [17] = assay: Cell cycle arrest in human HeLa cells by accumulation at G1 phase at 10.0 uM after 24 hrs using PI staining by flow cytometry; assay type: functional; method in brief: as §3
HeLa [18] = assay: Cell cycle arrest in human HeLa cells by accumulation at G2/M phase at 10.0 uM after 24 hrs using PI staining by flow cytometry; assay type: functional; method in brief: as §3

| SMILES | IC50 (HeLa [1]) | inhibition at 10 µM (HeLa [2]) | IC50 (BGC-823 [3]) | inhibition at 10 µM (BGC-823 [4]) | other results |
| --- | --- | --- | --- | --- | --- |
| CC(=O)O[C@H]1CC[C@]2(C)[C@H]3CC=C4[C@@H]5[C@@H](C)[C@H](C)CC[C@]5(C(=O)O)CC[C@@]4(C)[C@]3(C)CC[C@H]2C1(C)C [O-ACETYLURSOLIC ACID] | > 10 µM | 37.8% | – | – | – |
| CC(O)C(NC(=O)[C@]12CC[C@@H](C)[C@H](C)[C@H]1C1=CC[C@@H]3[C@@]4(C)CC[C@H](O)C(C)(C)[C@@H]4CC[C@@]3(C)[C@]1(C)CC2)C(=O)O (stereo not given in full) | > 10 µM | 22% | – | – | – |
| COC(=O)C(CO)NC(=O)[C@]12CC[C@@H](C)[C@H](C)[C@H]1C1=CC[C@@H]3[C@@]4(C)CC[C@H](OC(C)=O)C(C)(C)[C@@H]4CC[C@@]3(C)[C@]1(C)CC2 (stereo not given in full) | 4.3 µM | 59.9% | > 10 µM | 15.7% | – |
| CCC(C)C(NC(=O)[C@]12CC[C@@H](C)[C@H](C)[C@H]1C1=CC[C@@H]3[C@@]4(C)CC[C@H](O)C(C)(C)[C@@H]4CC[C@@]3(C)[C@]1(C)CC2)C(=O)O (stereo not given in full) | > 10 µM | 16.8% | – | – | IC50 (SK-OV-3 [5]): > 10 µM; inhibition at 10 µM (SK-OV-3 [6]): 5.01% |
| CC(=O)O[C@H]1CC[C@]2(C)[C@H]3CC=C4[C@@H]5[C@@H](C)[C@H](C)CC[C@]5(C(=O)NCCO)CC[C@@]4(C)[C@]3(C)CC[C@H]2C1(C)C | 10.8 µM | 50.3% | – | – | – |
| COC(=O)C(Cc1ccc(O)cc1)NC(=O)[C@]12CC[C@@H](C)[C@H](C)[C@H]1C1=CC[C@@H]3[C@@]4(C)CC[C@H](OC(C)=O)C(C)(C)[C@@H]4CC[C@@]3(C)[C@]1(C)CC2 (stereo not given in full) | 9.04 µM | 51.5% | > 10 µM | 41.6% | – |
| CC(=O)O[C@H]1C(=O)[C@@]2(C)[C@H]([C@H](OC(=O)c3ccccc3)[C@]3(O)C[C@H](OC(=O)[C@H](O)[C@@H](NC(=O)c4ccccc4)c4ccccc4)C(C)=C1C3(C)C)[C@]1(OC(C)=O)CO[C@@H]1C[C@@H]2O [PACLITAXEL] | – | – | 0.016 µM | – | IC50 (SK-OV-3 [5]): 0.001 µM |
| C[C@H]1[C@H](C)CC[C@]2(C(=O)NCC(=O)O)CC[C@]3(C)C(=CC[C@@H]4[C@@]5(C)CC[C@H](O)C(C)(C)[C@@H]5CC[C@]43C)[C@H]12 | > 10 µM | 15.6% | – | – | – |
| CCC(C)C(NC(=O)[C@]12CC[C@@H](C)[C@H](C)[C@H]1C1=CC[C@@H]3[C@@]4(C)CC[C@H](OC(C)=O)C(C)(C)[C@@H]4CC[C@@]3(C)[C@]1(C)CC2)C(=O)OC (stereo not given in full) | > 10 µM | 15.9% | – | – | – |
| C[C@H]1[C@H](C)CC[C@]2(C(=O)NC(Cc3ccc(O)cc3)C(=O)O)CC[C@]3(C)C(=CC[C@@H]4[C@@]5(C)CC[C@H](O)C(C)(C)[C@@H]5CC[C@]43C)[C@H]12 (stereo not given in full) | > 10 µM | 23.6% | – | – | – |
| CC(=O)O[C@H]1CC[C@]2(C)[C@H]3CC=C4[C@@H]5[C@@H](C)[C@H](C)CC[C@]5(C(=O)Nc5ccccc5CO)CC[C@@]4(C)[C@]3(C)CC[C@H]2C1(C)C | 1.63 µM | 77.5% | – | – | – |
| CC(=O)OCCNC(=O)[C@]12CC[C@@H](C)[C@H](C)[C@H]1C1=CC[C@@H]3[C@@]4(C)CC[C@H](OC(C)=O)C(C)(C)[C@@H]4CC[C@@]3(C)[C@]1(C)CC2 | 1.13 µM | 73.5% | > 10 µM | 42% | Activity (HeLa [7]): 41.8%; Activity (HeLa [8]): 41.1%; IC50 (SK-OV-3 [5]): 6.09 µM; Activity (HeLa [9]): 9.2%; Activity (HeLa [10]): 12.3%; Activity (HeLa [11]): 45.9%; inhibition at 10 µM (SK-OV-3 [6]): 54.8%; Activity (HeLa [12]): 49.8%; Activity (HeLa [13]): Dose-dependent effect; Activity (HeLa [14]): 35.3%; Activity (HeLa [15]): 44.8%; Activity (HeLa [16]): Dose-dependent effect; Activity (HeLa [17]): 51.1%; Activity (HeLa [18]): 4.2% |
| CC(=O)OCc1ccccc1NC(=O)[C@]12CC[C@@H](C)[C@H](C)[C@H]1C1=CC[C@@H]3[C@@]4(C)CC[C@H](OC(C)=O)C(C)(C)[C@@H]4CC[C@@]3(C)[C@]1(C)CC2 | > 10 µM | 30.5% | > 10 µM | 13% | IC50 (SK-OV-3 [5]): > 10 µM; inhibition at 10 µM (SK-OV-3 [6]): 1.19% |
| COC(=O)CNC(=O)[C@]12CC[C@@H](C)[C@H](C)[C@H]1C1=CC[C@@H]3[C@@]4(C)CC[C@H](OC(C)=O)C(C)(C)[C@@H]4CC[C@@]3(C)[C@]1(C)CC2 | 4.86 µM | 61.7% | > 10 µM | 17.9% | – |
| C[C@H]1[C@H](C)CC[C@]2(C(=O)NC(Cc3ccccc3)C(=O)O)CC[C@]3(C)C(=CC[C@@H]4[C@@]5(C)CC[C@H](O)C(C)(C)[C@@H]5CC[C@]43C)[C@H]12 (stereo not given in full) | > 10 µM | 27.5% | – | – | – |
| CC(=O)OCC(C)NC(=O)[C@]12CC[C@@H](C)[C@H](C)[C@H]1C1=CC[C@@H]3[C@@]4(C)CC[C@H](OC(C)=O)C(C)(C)[C@@H]4CC[C@@]3(C)[C@]1(C)CC2 (stereo not given in full) | 2.62 µM | 69.3% | 8.3 µM | 56.3% | Activity (HeLa [7]): 46.7%; Activity (HeLa [8]): 47%; IC50 (SK-OV-3 [5]): 2.24 µM; Activity (HeLa [9]): 13.6%; Activity (HeLa [10]): 8.5%; Activity (HeLa [11]): 44.8%; inhibition at 10 µM (SK-OV-3 [6]): 70.5%; Activity (HeLa [12]): 39.4%; Activity (HeLa [13]): Dose-dependent effect; Activity (HeLa [14]): 32.5%; Activity (HeLa [15]): 54%; Activity (HeLa [16]): Dose-dependent effect; Activity (HeLa [17]): 36.7%; Activity (HeLa [18]): 9.3% |
| COC(=O)C(Cc1ccccc1)NC(=O)[C@]12CC[C@@H](C)[C@H](C)[C@H]1C1=CC[C@@H]3[C@@]4(C)CC[C@H](OC(C)=O)C(C)(C)[C@@H]4CC[C@@]3(C)[C@]1(C)CC2 (stereo not given in full) | > 10 µM | 32.9% | – | – | – |
| CC(=O)O[C@H]1CC[C@]2(C)[C@H]3CC=C4[C@@H]5[C@@H](C)[C@H](C)CC[C@]5(C(=O)NC(C)CO)CC[C@@]4(C)[C@]3(C)CC[C@H]2C1(C)C (stereo not given in full) | 5.44 µM | 58.4% | – | – | – |
| C[C@H]1[C@H](C)CC[C@]2(C(=O)O)CC[C@]3(C)C(=CC[C@@H]4[C@@]5(C)CC[C@H](O)C(C)(C)[C@@H]5CC[C@]43C)[C@H]12 [URSOLIC ACID] | > 10 µM | 12.4% | > 10 µM | 10.2% | IC50 (SK-OV-3 [5]): > 10 µM; inhibition at 10 µM (SK-OV-3 [6]): 9.06% |
| COC(=O)C(NC(=O)[C@]12CC[C@@H](C)[C@H](C)[C@H]1C1=CC[C@@H]3[C@@]4(C)CC[C@H](OC(C)=O)C(C)(C)[C@@H]4CC[C@@]3(C)[C@]1(C)CC2)C(C)O (stereo not given in full) | 6.86 µM | 55.9% | – | – | – |
| C[C@H]1[C@H](C)CC[C@]2(C(=O)NC(CO)C(=O)O)CC[C@]3(C)C(=CC[C@@H]4[C@@]5(C)CC[C@H](O)C(C)(C)[C@@H]5CC[C@]43C)[C@H]12 (stereo not given in full) | > 10 µM | 16.8% | – | – | – |

From ChEMBL document CHEMBL1140864, “The synthesis of ursolic acid derivatives with cytotoxic activity and the investigation of their preliminary mechanism of action” (Bioorg Med Chem, 2009)
